In PubChem BioAssay:
Activity calls are given as the source filed them.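 How the source made its calls, unless noted: active means viability at or under a set limit in both replicates, limit being median viability minus 3 SD (cut at about 48% in these data, passing the limit was not always enough); inconclusive means at or under the limit in just one replicate; inactive means at or above the limit in both replicates.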

Legend:
[1] = Her2 expression decrease, cell viability multiplex – SKBR3 breast tumor cells, AlphaScreen, ATP viability, primary screen (AID 461;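 active means Her2 level under about 52% in both replicate screens, with viability over 70% of control, limit read from the data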;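 on Her2 level: lower value means less Her2 protein in the cells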;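 on viability: percent of carrier control wells set as 100% viability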); conditions: SKBR3 Her2 protein level, 18-24 h, measured here: SKBR3 viability, ATP luminescence, at 10 µM
[2] = target: Receptor tyrosine-protein kinase erbB-2 (Homo sapiens) (UniProt P04626); test: as above; conditions: 18-24 h, at 10 µM, stronger effect = lower value
Sequence of Receptor tyrosine-protein kinase erbB-2 (Homo sapiens) (P04626 whole entry, looked up): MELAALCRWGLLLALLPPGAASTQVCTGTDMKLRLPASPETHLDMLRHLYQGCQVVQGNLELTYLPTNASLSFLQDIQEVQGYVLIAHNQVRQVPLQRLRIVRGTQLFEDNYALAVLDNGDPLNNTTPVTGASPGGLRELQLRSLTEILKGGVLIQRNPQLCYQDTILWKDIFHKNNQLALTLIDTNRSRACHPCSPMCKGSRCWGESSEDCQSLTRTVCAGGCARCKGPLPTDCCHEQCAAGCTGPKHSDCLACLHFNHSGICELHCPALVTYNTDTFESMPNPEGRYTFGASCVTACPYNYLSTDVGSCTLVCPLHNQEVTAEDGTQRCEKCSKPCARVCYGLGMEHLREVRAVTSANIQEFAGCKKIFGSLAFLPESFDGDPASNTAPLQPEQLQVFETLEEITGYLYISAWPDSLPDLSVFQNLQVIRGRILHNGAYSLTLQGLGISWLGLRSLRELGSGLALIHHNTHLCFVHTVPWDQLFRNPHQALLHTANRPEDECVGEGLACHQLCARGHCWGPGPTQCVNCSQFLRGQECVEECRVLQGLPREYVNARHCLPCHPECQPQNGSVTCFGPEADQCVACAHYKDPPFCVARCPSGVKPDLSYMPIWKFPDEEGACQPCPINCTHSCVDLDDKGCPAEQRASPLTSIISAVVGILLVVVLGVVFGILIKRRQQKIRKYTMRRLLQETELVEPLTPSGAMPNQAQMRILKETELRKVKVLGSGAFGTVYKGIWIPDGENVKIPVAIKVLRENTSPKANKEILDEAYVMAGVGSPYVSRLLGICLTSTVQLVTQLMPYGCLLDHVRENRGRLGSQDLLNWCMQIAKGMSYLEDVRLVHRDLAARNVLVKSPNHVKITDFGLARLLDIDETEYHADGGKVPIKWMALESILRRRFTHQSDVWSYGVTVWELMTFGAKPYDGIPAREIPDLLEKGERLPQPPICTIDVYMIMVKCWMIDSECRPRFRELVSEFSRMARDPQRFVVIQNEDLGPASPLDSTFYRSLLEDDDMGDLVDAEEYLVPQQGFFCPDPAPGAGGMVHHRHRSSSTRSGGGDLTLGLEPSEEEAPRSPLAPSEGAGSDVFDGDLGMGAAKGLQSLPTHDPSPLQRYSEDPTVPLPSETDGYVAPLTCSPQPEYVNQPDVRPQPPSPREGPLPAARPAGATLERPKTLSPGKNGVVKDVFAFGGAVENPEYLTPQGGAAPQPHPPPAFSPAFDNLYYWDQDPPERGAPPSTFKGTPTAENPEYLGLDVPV

[3] = reduced viability of SK-BR-3 breast cancer cells – cell-based, 24 h, human, pilot screen (AID 572;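 active means viability at or below 10% of carrier control in both of two separate runs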;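 further: compound exposure lasted between 18 and 24 h rather than exactly 24 h; 100% = carrier-treated control wells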); conditions: SK-BR-3 viability, CellTiter-Glo luminescence, at 10 µM, stronger effect = lower value
[4] = HUVEC growth inhibition – cell-based, human, primary screen (AID 575;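 active means viability at or below 30% in both replicate assays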;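 further: 100% = median of untreated cell wells with 0.1% DMSO on each plate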); conditions: HUVEC proliferation, CellTiter-Glo luminescence, 72 h; at 10 µM; stronger effect = lower value
Outline: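 Test system: primary human umbilical vein endothelial cells; medium: endothelial basal medium with 2% FBS plus growth supplements; dosing: 10 µM compound only; times: 72 h treatment at 37 °C; signal: CTG luminescence; read-out: % viability relative to median vehicle-well signal on each plate; control set: vehicle and MePR control wells; plate: 384-well, collagen-coated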

[5] = H69AR cell proliferation blockers – human, duplicate replicates, primary screen (AID 580); conditions: H69AR lung tumor cells viability, ATP luminescence, 72 h; at 10 µM; stronger effect = lower value;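 further: 100% = mean luminescence of untreated wells and 0% = no signal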
[6] = MRP1 drug-resistance reversers in H69AR cells – cell-based, doxorubicin co-treatment, pilot screen (AID 601;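 active means viability loss from added drug above about 55%, and viability with drug at most 40%, in both replicates, limit read from the data, passing the limit was not always enough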); conditions: CellTiter-Glo, 72 h, at 10 µM; for differential viability (reversal): stronger effect = higher value
[7] = yeast transport mutant growth inhibition pilot in 384-well plates, post-Golgi transport modulator project (AID 636; in the data active means inhibition above about 31%); conditions: absorbance 615 nm, about 18 h, stronger effect = higher value
[8] = growth suppression of yeast trafficking mutant, preliminary HTS, modulators of trafficking downstream of Golgi apparatus project, 1536-format plate, OD 615 nm (AID 637; in the data active means inhibition above about 30%); conditions: yeast transport mutant growth, absorbance 615 nm, 18 h; stronger effect = higher value
[9] = H69AR cells + 2 uM doxorubicin, measured here: viability with 2 uM doxorubicin, stronger effect = lower value
[10] = H69AR cells, compound alone cytotoxicity

Row | Compound | viability [1] | Her2 level [2] | viability [3] | viability [4] | viability [5] | differential viability (reversal) ([6]; H69AR cells + 2 uM doxorubicin) | viability [6, 9] | viability [6, 10] | inhibition [7] | inhibition [8]
1 | Cc1ccc(-n2c(SCC3CCCCO3)nnc2-c2ccco2)cc1 (stereo not given) | 89% | 83% (inactive) | 89% (inactive) | 102% (inactive) | 91.4% (inactive) | 15.5% (inactive) | 75.9% | 91.4% | 0% (inactive) | -8.5% (inactive)
2 | Nc1nonc1-c1noc(-c2ccccc2Br)n1 | 112% | 76.5% (inactive) | 112% (inactive) | 54.7% (inactive) | 95.1% (inactive) | 3.17% (inactive) | 92% | 95.1% | -6.62% (inactive) | 5.67% (inactive)
3 | O=C(CCSc1ccccc1)Nc1ccc(S(=O)(=O)N2CCOCC2)cc1 | 102% | 83.5% (inactive) | 102% (inactive) | 81.2% (inactive) | 104% (inactive) | 12.5% (inactive) | 91.6% | 104% | -9.18% (inactive) | -1.27% (inactive)
4 | O=C(O)CCn1c(SCc2ccccc2)nc2ccccc21 | 116% | 107% (inactive) | 116% (inactive) | 112% (inactive) | 89.3% (inactive) | 12.2% (inactive) | 77% | 89.3% | -5.73% (inactive) | 5.65% (inactive)
5 | CSc1ccccc1C(=O)NC1CC2CCC1C2 (stereo not given) | 102% | 89.5% (inactive) | 102% (inactive) | 92.9% (inactive) | 94.8% (inactive) | 7.59% (inactive) | 87.2% | 94.8% | -5.33% (inactive) | 5.65% (inactive)
6 | COC(=O)c1ccnc(/C=N/O)c1 | 95% | 76% (inactive) | 95% (inactive) | 99.8% (inactive) | 88.1% (inactive) | 7.13% (inactive) | 81% | 88.1% | -3.92% (inactive) | 2.7% (inactive)
7 | COC(=O)CN(c1ccc(F)cc1)S(=O)(=O)c1ccccc1 | 91.5% | 109% (inactive) | 91.5% (inactive) | 122% (inactive) | 92.1% (inactive) | -0.7% (inactive) | 92.8% | 92.1% | 0.13% (inactive) | -3.93% (inactive)
8 | CCOC(=O)C1CCCN(Cc2nc(N)nc(Nc3ccccc3)n2)C1 (stereo not given) | 100% | 87% (inactive) | 100% (inactive) | 92.8% (inactive) | 91.1% (inactive) | 5.62% (inactive) | 85.5% | 91.1% | 1.05% (inactive) | 0.32% (inactive)
9 | Cn1c(SCc2ccccc2)nnc1C1CCCNC1 (stereo not given) | 112% | 106% (inactive) | 112% (inactive) | 103% (inactive) | 90.8% (inactive) | -4.07% (inactive) | 94.8% | 90.8% | 0% (inactive) | 0.17% (inactive)
10 | COc1ccc(N(CC(=O)N2CCCCC2)S(=O)(=O)c2ccccc2)c(OC)c1 | 91% | 94.5% (inactive) | 91% (inactive) | 91.9% (inactive) | 86.5% (inactive) | -2.6% (inactive) | 89.1% | 86.5% | -1.03% (inactive) | -3.83% (inactive)
11 | CCOc1ccc(C(CC(=O)O)NC(=O)c2ccco2)cc1OC (stereo not given) | 102% | 102% (inactive) | 102% (inactive) | 104% (inactive) | 94.2% (inactive) | 1.89% (inactive) | 92.3% | 94.2% | -6.76% (inactive) | -1.33% (inactive)
12 | NC(=O)C1(N2CCCCC2)CCN(CC(=O)Nc2cc(Cl)ccc2Cl)CC1 | 105% | 91.5% (inactive) | 105% (inactive) | 81.6% (inactive) | 91.8% (inactive) | -11.5% (inactive) | 103% | 91.8% | -1.6% (inactive) | 2.79% (inactive)
13 | Cc1ccc2c(c1)sc1ncc(NC(=O)c3ccccc3)c(=O)n12 | 88.5% | 87% (inactive) | 88.5% (inactive) | 114% (inactive) | 91.7% (inactive) | 3.43% (inactive) | 88.3% | 91.7% | -0.67% (inactive) | 0.66% (inactive)
14 | C=CCN(CC=C)C(=O)CN1C(=O)c2ccccc2C1=O | 125% | 89.5% (inactive) | 125% (inactive) | 97.5% (inactive) | 92.2% (inactive) | 0.065% (inactive) | 92.1% | 92.2% | 0% (inactive) | 1.13% (inactive)
15 | COc1cccc(OCCOCCN(C)CCO)c1 | 124% | 124% (inactive) | 124% (inactive) | 84.4% (inactive) | 97.3% (inactive) | 7.71% (inactive) | 89.6% | 97.3% | -4.93% (inactive) | -1.45% (inactive)
16 | CCOC(=O)Cn1nnnc1CN(Cc1ccc(OC)cc1)Cc1cc2cc(C)cc(C)c2[nH]c1=O | 95% | 105% (inactive) | 95% (inactive) | 87.3% (inactive) | 89.4% (inactive) | 15.2% (inactive) | 74.2% | 89.4% | -1.32% (inactive) | -0.55% (inactive)
